From ChEMBL document CHEMBL1817572, “New, potent, selective, and short-acting peptidic V1a receptor agonists” (J Med Chem, 2011)
Numbered stars: 1 amine (or outer) side, 2 acyl side, 3 side chain; on linkers, the order of the positions; unused ones are H or OH. Bridge positions count the residues as written; N and C are the ends. Square brackets hold non-standard residues; d marks the D form. Peptide text beside a SMILES is read from it. Ala(2-furyl) = N[C@@H](Cc1ccco1)C(=O)O; Orn(iPr) = CC(C)NCCC[C@H](N)C(=O)O; X1 = CCNCCC[C@H](N[*:1])C(=O)[*:2]; 2Thi = N[C@@H](Cc1cccs1)C(=O)O; Cha = N[C@@H](CC1CCCCC1)C(=O)O; Orn = NCCC[C@H](N)C(=O)O; Dab = NCC[C@H](N)C(=O)O

How the values were obtained:
Rattus norvegicus [1] = experiment: Vasoconstriction in Wistar rat assessed as assessed as decay in vasopressive duration of action at 0.1 nmol/kg, iv bolus measured over 10 sec interval; type: functional
Vasopressin V1b receptor = biological target: T1, Vasopressin V1b receptor (Homo sapiens, UniProt P47901); experiment: Agonist activity at recombinant human vasopressin V1b receptor expressed in Flp-In-293 cells by luciferase reporter gene assay; type: functional, cell-based; conditions: read-out: EC50
T1 sequence (P47901 whole entry): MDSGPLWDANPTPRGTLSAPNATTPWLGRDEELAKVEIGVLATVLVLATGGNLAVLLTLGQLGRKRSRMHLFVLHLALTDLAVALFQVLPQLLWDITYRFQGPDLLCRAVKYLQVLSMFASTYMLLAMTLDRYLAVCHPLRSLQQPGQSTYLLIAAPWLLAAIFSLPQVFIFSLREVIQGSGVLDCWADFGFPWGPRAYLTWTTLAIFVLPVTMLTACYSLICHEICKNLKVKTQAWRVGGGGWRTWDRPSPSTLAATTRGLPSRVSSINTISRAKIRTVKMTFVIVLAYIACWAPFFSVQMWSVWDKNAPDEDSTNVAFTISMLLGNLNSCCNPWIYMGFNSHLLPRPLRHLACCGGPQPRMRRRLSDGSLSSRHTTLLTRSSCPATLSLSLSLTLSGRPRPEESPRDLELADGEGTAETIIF
Method in brief: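 Reporter gene assays in HEK293 cells transiently cotransfected with V1a (human or rat) or human V2 receptor vector plus NFAT-luciferase (V1a) or CRE-luciferase (V2) reporter; V1b in Flp-In-293 stably expressing receptor, OT in CHO-K1 stably expressing receptor, both transiently transfected with NFAT-luciferase. Two days post-transfection, peptides added for 5 h at 37 °C, lysis with luciferin, luminescence read.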

Oxytocin receptor = biological target: T2, Oxytocin receptor (Homo sapiens, UniProt P30559); experiment: Agonist activity at human OT receptor expressed in CHO-K1 cells by luciferase reporter gene assay; type: functional, cell-based
T2 sequence (P30559 whole entry): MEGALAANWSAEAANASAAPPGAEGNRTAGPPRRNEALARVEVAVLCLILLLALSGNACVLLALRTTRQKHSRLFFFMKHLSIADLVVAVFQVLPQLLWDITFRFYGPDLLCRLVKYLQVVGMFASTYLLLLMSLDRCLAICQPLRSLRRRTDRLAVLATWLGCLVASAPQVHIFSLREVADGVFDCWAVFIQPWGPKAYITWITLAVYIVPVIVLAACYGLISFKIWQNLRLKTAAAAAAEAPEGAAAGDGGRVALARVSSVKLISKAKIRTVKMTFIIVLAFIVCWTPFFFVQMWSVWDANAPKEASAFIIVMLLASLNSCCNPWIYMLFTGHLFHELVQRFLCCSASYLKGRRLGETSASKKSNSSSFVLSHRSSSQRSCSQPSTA

Vasopressin V1a receptor [2] = biological target: Vasopressin V1a receptor (Rattus norvegicus, UniProt P30560); experiment: Agonist activity at recombinant rat vasopressin V1a receptor expressed in HEK293 cells by luciferase reporter gene assay; type: functional, cell-based; conditions: read-out: EC50
[3] = biological target: T3, Vasopressin V1b receptor (Homo sapiens) (UniProt P47901); experiment: Partial agonist activity at recombinant human vasopressin V1b receptor expressed in Flp-In-293 cells by luciferase reporter gene assay; type: functional, cell-based
T3 sequence (whole entry): T1 sequence (P47901 whole entry)
Method in brief: (§1)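 Same luciferase reporter systems (OT in stable CHO-K1, V1b in stable Flp-In-293, each with transient NFAT-luciferase; V1a in HEK293 with NFAT-luciferase, V2 in HEK293 with CRE-luciferase). Peptides added for 5 h at 37 °C two days post-transfection, luminescence read. Partial agonism means efficacy <70%.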

Vasopressin V1a receptor [4] = biological target: T4, Vasopressin V1a receptor (Homo sapiens, UniProt P37288); experiment: Agonist activity at recombinant human vasopressin V1a receptor expressed in HEK293 cells by luciferase reporter gene assay; type: functional, cell-based; conditions: read-out: EC50
Target sequence in this assay (P37288 whole entry): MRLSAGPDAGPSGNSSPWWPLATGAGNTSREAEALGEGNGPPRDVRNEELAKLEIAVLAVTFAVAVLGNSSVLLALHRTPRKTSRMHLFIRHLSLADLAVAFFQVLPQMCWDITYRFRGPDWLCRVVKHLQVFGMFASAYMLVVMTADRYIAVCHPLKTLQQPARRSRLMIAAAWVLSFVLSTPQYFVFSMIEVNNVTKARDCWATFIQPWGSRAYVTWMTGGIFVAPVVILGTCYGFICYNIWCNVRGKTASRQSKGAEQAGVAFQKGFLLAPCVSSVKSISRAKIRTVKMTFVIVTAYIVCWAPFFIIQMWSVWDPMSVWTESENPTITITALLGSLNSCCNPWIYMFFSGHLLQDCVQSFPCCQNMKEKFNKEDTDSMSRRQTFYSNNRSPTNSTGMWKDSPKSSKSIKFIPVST

Homo sapiens [5] = species: Homo sapiens; experiment: Selectivity ratio of EC50 for human vasopressin V1b receptor to EC50 for human vasopressin V1a receptor
Homo sapiens [6] = species: Homo sapiens; experiment: Selectivity ratio of EC50 for human oxytocin receptor to EC50 for human vasopressin V1a receptor
Vasopressin V2 receptor [7] = biological target: T5, Vasopressin V2 receptor (Homo sapiens, UniProt P30518); experiment: Agonist activity at recombinant human vasopressin V2 receptor expressed in HEK293 cells by luciferase reporter gene assay; type: functional, cell-based
Vasopressin V2 receptor [8] = biological target: T5, Vasopressin V2 receptor; experiment: Partial agonist activity at recombinant human vasopressin V2 receptor expressed in HEK293 cells by luciferase reporter gene assay; type: functional, cell-based; method in brief: as §1
Rattus norvegicus [9] = experiment: Vasoconstriction in Wistar rat assessed as assessed as decay in vasopressive duration of action at 0.2 nmol/kg, iv bolus measured over 10 sec interval; type: functional
[10] = biological target: Vasopressin V1a/V2 (Homo sapiens) (UniProt P30518+P37288); experiment: Selectivity ratio of EC50 for human vasopressin V2 receptor to EC50 for human vasopressin V1a receptor
Rattus norvegicus [11] = experiment: Vasoconstriction in Wistar rat assessed as assessed as decay in vasopressive duration of action at 60 nmol/kg, iv bolus measured over 10 sec interval; type: functional
Method in brief: (§2)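 Fasted male Wistar rats (206–340 g) under isoflurane, then thiobutabarbital 150 mg/kg ip, ventilated, 37–38 °C, with carotid pressure and jugular dosing. Dibenamine 1.8 mg/rat iv pretreatment. Sequence: iv boluses (0.5 mL/kg) of heparinized vehicle, then two reference doses of 0.1 nmol/kg, then two test doses; one matches the reference diastolic pressure rise. Relative duration = reference decay rate / test decay rate; mean ± SEM.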

Vasopressin V1a receptor [12] = biological target: T4, Vasopressin V1a receptor; experiment: Partial agonist activity at recombinant human vasopressin V1a receptor expressed in HEK293 cells by luciferase reporter gene assay; type: functional, cell-based; method in brief: as §1
Target sequence in this assay (P37288 whole entry, looked up): as the sequence (P37288 whole entry) above

Rattus norvegicus [13] = experiment: Vasoconstriction in Wistar rat assessed as assessed as decay in vasopressive duration of action at 6 nmol/kg, iv bolus measured over 10 sec interval; type: functional; method in brief: as §2
Rattus norvegicus [14] = experiment: Vasoconstriction in Wistar rat assessed as assessed as decay in vasopressive duration of action at 0.6 nmol/kg, iv bolus measured over 10 sec interval; type: functional; method in brief: as §2
Rattus norvegicus [15] = experiment: Vasoconstriction in Wistar rat assessed as decay in vasopressive duration of action at 1 nmol/kg, iv bolus measured over 10 sec interval; type: functional; method in brief: as §2

Vasopressin V1a receptor (Rattus norvegicus, UniProt P30560), sequence (P30560 whole entry): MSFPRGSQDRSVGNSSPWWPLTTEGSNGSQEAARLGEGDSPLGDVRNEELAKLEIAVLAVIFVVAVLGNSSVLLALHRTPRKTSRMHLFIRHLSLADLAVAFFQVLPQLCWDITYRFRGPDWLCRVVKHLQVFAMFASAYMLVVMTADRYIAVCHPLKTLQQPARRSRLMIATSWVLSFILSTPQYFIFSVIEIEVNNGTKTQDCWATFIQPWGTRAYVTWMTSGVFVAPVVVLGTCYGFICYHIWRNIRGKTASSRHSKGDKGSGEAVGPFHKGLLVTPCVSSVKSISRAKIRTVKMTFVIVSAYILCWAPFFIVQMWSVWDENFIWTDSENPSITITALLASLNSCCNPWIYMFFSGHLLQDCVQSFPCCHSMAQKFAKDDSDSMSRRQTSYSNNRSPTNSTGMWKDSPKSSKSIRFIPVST
T5 sequence (P30518 whole entry): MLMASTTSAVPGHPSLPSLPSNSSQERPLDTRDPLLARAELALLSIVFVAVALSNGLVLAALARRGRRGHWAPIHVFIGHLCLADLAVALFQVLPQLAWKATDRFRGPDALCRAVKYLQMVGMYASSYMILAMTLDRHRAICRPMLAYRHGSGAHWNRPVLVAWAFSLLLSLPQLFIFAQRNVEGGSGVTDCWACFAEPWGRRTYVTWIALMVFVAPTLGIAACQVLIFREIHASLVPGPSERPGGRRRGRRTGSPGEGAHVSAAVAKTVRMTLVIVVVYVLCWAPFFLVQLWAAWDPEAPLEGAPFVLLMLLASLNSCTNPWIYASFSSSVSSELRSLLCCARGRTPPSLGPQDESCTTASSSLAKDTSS
Vasopressin V1a/V2 (Homo sapiens), sequence (P30518 whole entry, looked up): as the sequence (P30518 whole entry) above
Vasopressin V1a/V2 (Homo sapiens), sequence (P37288 whole entry, looked up): as the sequence (P37288 whole entry) above

SMILES | EC50 (Vasopressin V1b receptor) [nM] | EC50 (Oxytocin receptor; read-out: EC50) [nM] | EC50 (Vasopressin V1a receptor [2]) [nM] | EC50 (Vasopressin V1a receptor [4]) [nM] | Ratio EC50 (Homo sapiens [5]) | Ratio EC50 (Homo sapiens [6]) | EC50 (Vasopressin V2 receptor [7]; read-out: EC50) [nM] | Efficacy (Vasopressin V2 receptor [8]) [%] | Ratio EC50 [10] | EC50 (Oxytocin receptor; cho-k1, read-out: EC50) [nM] | EC50 (Oxytocin receptor; read-out: pEC50 (converted)) [nM] | EC50 (Vasopressin V2 receptor [7]; hek293, read-out: EC50) [nM] | EC50 (Vasopressin V2 receptor [7]; read-out: pEC50 (converted)) [nM] | other results
NCCC[C@H](NC(=O)[C@@H]1CCCN1C(=O)[C@@H]1CSSC[C@H](N)C(=O)N[C@@H](Cc2ccc(O)cc2)C(=O)N[C@@H](Cc2ccccc2)C(=O)N[C@@H](CCC(N)=O)C(=O)N[C@@H](CC(N)=O)C(=O)N1)C(=O)NCC(N)=O [ORNIPRESSIN] | 7.5 | 71 | – | – | – | – | – | – | – | – | – | – | – | Time (Rattus norvegicus [1]): 1.1 unitless ratio
CCNCCC[C@H](NC(=O)[C@@H]1CCCN1C(=O)[C@@H]1CSSC[C@H](N)C(=O)N[C@@H](Cc2ccccc2)C(=O)N[C@@H]([C@@H](C)CC)C(=O)N[C@@H](CCC(N)=O)C(=O)N[C@@H](CC(N)=O)C(=O)N1)C(=O)NCC(N)=O (H-CFIQNCP[X1]G-NH2; disulfide 1-6) | 32 | 32 | 0.16 | 0.57 | 56 | 56 | 260 | < 70 | 450 | – | – | – | – | Efficacy [3]: < 70%; Time (Rattus norvegicus [9]): 2.1 min
CC[C@H](C)[C@@H]1NC(=O)[C@H](CC2CCCCC2)NC(=O)[C@@H](N)CSSC[C@@H](C(=O)N2CCC[C@H]2C(=O)N[C@@H](CCCNC(C)C)C(=O)NCC(N)=O)NC(=O)[C@H](CC(N)=O)NC(=O)[C@H](CC(N)=O)NC1=O (H-C[Cha]INNCP[Orn(iPr)]G-NH2; disulfide 1-6) | 110 | – | 57 | 1.4 | 78 | > 7100 | 970 | – | 690 | > 10000 | > 10000 | – | – | Time (Rattus norvegicus [11]): 4.1 unitless ratio
CC[C@H](C)[C@@H]1NC(=O)[C@H](Cc2ccccc2)NC(=O)[C@@H](N)CSSC[C@@H](C(=O)N2CCC[C@H]2C(=O)N[C@@H](CCCNC(C)C)C(=O)NCC(N)=O)NC(=O)[C@H](CC(N)=O)NC(=O)[C@H](CCC(N)=O)NC1=O (H-CFIQNCP[Orn(iPr)]G-NH2; disulfide 1-6) | 44 | 33 | 0.13 | 0.38 | 110 | 86 | 290 | < 70 | 760 | – | – | – | – | Time (Rattus norvegicus [9]): 2.3 min; Efficacy (Vasopressin V1a receptor [12]): < 70%
CC[C@H](C)[C@@H]1NC(=O)[C@H](Cc2ccccc2)NC(=O)[C@@H](N)CSSC[C@@H](C(=O)N2CCC[C@H]2C(=O)N[C@@H](CCN)C(=O)NCC(N)=O)NC(=O)[C@H](CC(N)=O)NC(=O)[C@H](CC(N)=O)NC1=O (H-CFINNCP[Dab]G-NH2; disulfide 1-6) | 37 | – | 2 | 2.9 | 12 | > 3400 | – | – | > 3400 | > 10000 | > 10000 | > 10000 | > 10000 | Time (Rattus norvegicus [13]): 2 unitless ratio
CC[C@H](C)[C@@H]1NC(=O)[C@H](Cc2cccs2)NC(=O)[C@@H](N)CSSC[C@@H](C(=O)N2CCC[C@H]2C(=O)N[C@@H](CCCNC(C)C)C(=O)NCC(N)=O)NC(=O)[C@H](CC(N)=O)NC(=O)[C@H](CCC(N)=O)NC1=O (H-C[2Thi]IQNCP[Orn(iPr)]G-NH2; disulfide 1-6) | 370 | 110 | 0.32 | 0.69 | 530 | 150 | 390 | < 70 | 560 | – | – | – | – | Time (Rattus norvegicus [14]): 2.7 unitless ratio
CC[C@H](C)[C@@H]1NC(=O)[C@H](Cc2ccco2)NC(=O)[C@@H](N)CSSC[C@@H](C(=O)N2CCC[C@H]2C(=O)N[C@@H](CCCNC(C)C)C(=O)NCC(N)=O)NC(=O)[C@H](CC(N)=O)NC(=O)[C@H](CCC(N)=O)NC1=O (H-C[Ala(2-furyl)]IQNCP[Orn(iPr)]G-NH2; disulfide 1-6) | 570 | 260 | 0.62 | 2.6 | 210 | 100 | 950 | – | 360 | – | – | – | – | Time (Rattus norvegicus [15]): 1.5 unitless ratio
N=C(N)NCCC[C@H](NC(=O)[C@@H]1CCCN1C(=O)[C@@H]1CSSC[C@H](N)C(=O)N[C@@H](Cc2ccc(O)cc2)C(=O)N[C@@H](Cc2ccccc2)C(=O)N[C@@H](CCC(N)=O)C(=O)N[C@@H](CC(N)=O)C(=O)N1)C(=O)NCC(N)=O [VASOPRESSIN] | – | – | – | – | – | – | – | – | – | – | – | – | – | Time (Rattus norvegicus [1]): 1 unitless ratio
CCNCCC[C@H](NC(=O)[C@@H]1CCCN1C(=O)[C@@H]1CSSC[C@H](N)C(=O)N[C@@H](Cc2ccccc2)C(=O)N[C@@H]([C@@H](C)CC)C(=O)N[C@@H](CC(N)=O)C(=O)N[C@@H](CC(N)=O)C(=O)N1)C(=O)NCC(N)=O (H-CFINNCP[X1]G-NH2; disulfide 1-6) | 120 | – | 8 | 0.99 | 120 | > 10000 | – | – | > 10000 | > 10000 | > 10000 | > 10000 | > 10000 | Time (Rattus norvegicus [13]): 2.4 unitless ratio
CC[C@H](C)[C@@H]1NC(=O)[C@H](Cc2ccccc2)NC(=O)[C@@H](N)CSSC[C@@H](C(=O)N2CCC[C@H]2C(=O)N[C@@H](CCCN)C(=O)NCC(N)=O)NC(=O)[C@H](CC(N)=O)NC(=O)[C@H](CC(=O)N(C)C)NC1=O (H-CFID(NMe2)NCP[Orn]G-NH2; disulfide 1-6) | 62 | – | 1 | 1.7 | 36 | > 5800 | – | – | > 5800 | > 10000 | > 10000 | > 10000 | > 10000 | Time (Rattus norvegicus [15]): 1.6 unitless ratio
